Results from ChEMBL document CHEMBL1125656, “Novel indole-2-carboxylates as ligands for the strychnine-insensitive N-methyl-D-aspartate-linked glycine receptor” (J Med Chem, 1991).

Legend:
Glutamate NMDA receptor [1] = assay: Inhibition of strychnine-insensitive [3H]glycine binding to the N-methyl-D-aspartate glutamate receptor of synaptic plasma membranes(SPM) prepared from rat forebrain; assay type: cell-free
Summary of the method: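 Rat forebrain synaptic plasma membranes (male Sprague-Dawley, 30–45 days old), Triton X-100-washed; 0.2–0.4 mg incubated with 10 nM [3H]glycine and a range of compound concentrations in triplicate, in 50 mM Tris/acetate pH 7.4, for 10 min at 2 °C. Bound ligand separated by centrifugation (12000g, 15 min, 4 °C) or GF/B filtration, then scintillation counted. Nonspecific binding set with 100 μM glycine. Ki derived by logit-log analysis.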

Glutamate NMDA receptor [2] = assay: Inhibition of strychnine-insensitive [3H]MK-801 binding to the N-methyl-D-aspartate glutamate receptor of synaptic plasma membranes(SPM) prepared from rat forebrain; assay type: cell-free
Summary of the method: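 Membranes treated with 0.04% v/v Triton X-100 and washed extensively in 50 mM Tris acetate pH 7.4. SPM (0.2–0.4 mg) incubated with 5 nM [3H]MK-801, 10 nM L-glutamate and test compound in the same buffer for 30 min at 25 °C. Samples filtered on 0.05% polyethylenimine-treated GF/B filters and washed four times with cold buffer. Filters scintillation counted; nonspecific binding set with 60 μM MK-801.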

Row | Compound | Ki (Glutamate NMDA receptor [1]) | IC50 (Glutamate NMDA receptor [2])
1 | O=C(O)c1[nH]c2cc(Cl)ccc2c1O | > 100 µM | –
2 | CCOC(=O)Cc1c(C(=O)OCCCN(C)C)[nH]c2cc(Cl)ccc12 | > 100 µM | –
3 | Cc1ccc2[nH]c(C(=O)O)cc2c1 | > 100 µM | –
4 | O=C(O)c1cc2cc(Cl)ccc2[nH]1 [5-CHLOROINDOLE-2-CARBOXYLIC ACID] | > 100 µM | –
5 | O=C(O)CCCCc1c(C(=O)O)[nH]c2ccccc12 | > 100 µM | –
6 | CCC(C(=O)O)c1c(C(=O)O)[nH]c2ccccc12 (stereo not given) | > 100 µM | –
7 | O=C(O)c1cc2ccccc2[nH]1 [INDOLE-2-CARBOXYLIC ACID] | > 100 µM | –
8 | O=C(O)CCCc1c(C(=O)O)[nH]c2ccccc12 | > 100 µM | –
9 | O=C(O)c1cc2cc(Br)ccc2[nH]1 | > 100 µM | –
10 | O=C(O)c1[nH]c2ccccc2c1CO | > 100 µM | –
11 | O=C(O)Cc1c(C(=O)O)[nH]c2c(Cl)cccc12 | > 30 µM | –
12 | O=C(O)c1cc2c(C(=O)O)cccc2[nH]1 | > 100 µM | –
13 | O=C(O)CCc1c(C(=O)O)[nH]c2ccccc12 | > 100 µM | –
14 | O=C(O)C1Cc2ccccc2N1 (stereo not given) | > 30 µM | –
15 | Cn1c(C(=O)O)c(CC(=O)O)c2ccccc21 | > 100 µM | –
16 | O=C(O)c1cc2c(O)cccc2[nH]1 | > 30 µM | –
17 | O=C(O)CC1c2ccccc2OC1C(=O)O (stereo not given) | > 30 µM | –
18 | O=C(O)c1cc2cc(F)ccc2[nH]1 [5-FLUOROINDOLE-2-CARBOXYLIC ACID] | 91 µM | –
19 | COc1ccc2[nH]c(C(=O)O)cc2c1 | > 100 µM | –
20 | O=C(O)Cc1cc2ccccc2nc1C(=O)O | > 100 µM | –
21 | CN(C)CCCNC(=O)Cc1c(C(=O)O)[nH]c2cc(Cl)ccc12 | > 30 µM | –
22 | O=C(O)Cc1c(C(=O)O)oc2ccccc12 | > 100 µM | –
23 | O=C(O)c1[nH]c2ccccc2c1CCO | > 30 µM | –
24 | CN(C)CCNC(=O)Cc1c(C(=O)NCCN(C)C)[nH]c2cc(Cl)ccc12 | > 30 µM | –

Results, then the compound that gave them:

Row | Ki (Glutamate NMDA receptor [1]) | IC50 (Glutamate NMDA receptor [2]) | Compound
25 | > 30 µM | – | CCOC(=O)Cc1c(CO)[nH]c2cc(Cl)ccc12
26 | 8.25 µM | – | CCOCCc1c(C(=O)O)[nH]c2cc(Cl)ccc12
27 | 1.18 µM | – | NC(=O)Cc1c(C(=O)O)[nH]c2cc(Cl)ccc12
28 | > 30 µM | – | CN(C)C(=O)Cc1c(C(=O)O)[nH]c2cc(Cl)ccc12
29 | > 30 µM | – | Cc1cc2c(CC(=O)O)c(C(=O)O)[nH]c2cc1Cl
30 | 1.61 µM | 6.8 µM | O=C(O)Cc1c(C(=O)O)[nH]c2cc(Cl)ccc12
31 | > 30 µM | – | O=C(O)c1cc2c(OCc3ccccc3)cccc2[nH]1
32 | 0.68 µM | – | CCOC(=O)Cc1c(C(=O)O)[nH]c2cc(Cl)ccc12
33 | > 30 µM | – | O=C(O)Cc1c(CO)[nH]c2cc(Cl)ccc12
34 | 10.9 µM | – | O=C(O)Cc1c(C(=O)O)[nH]c2ccc(Cl)cc12
35 | > 30 µM | – | CCOC(=O)Cc1c(C=O)[nH]c2cc(Cl)ccc12
36 | 29.2 µM | – | O=C(O)Cc1c(C(=O)O)[nH]c2ccc(Br)cc12
37 | 14.1 µM | – | O=C(O)Cc1c(C(=O)O)[nH]c2ccc(F)cc12
38 | 6.8 µM | – | CCCOC(=O)Cc1c(C(=O)O)[nH]c2cc(Cl)ccc12
39 | 29.6 µM | – | CC(=O)Cc1c(C(=O)O)[nH]c2ccccc12
40 | 75.1 µM | – | O=C1Cc2c([nH]c3cc(Cl)ccc23)C(=O)O1
41 | 0.47 µM | – | CCCNC(=O)Cc1c(C(=O)O)[nH]c2cc(Cl)ccc12
42 | 3.85 µM | – | CC(C)OC(=O)Cc1c(C(=O)O)[nH]c2cc(Cl)ccc12
43 | 10.3 µM | – | O=C(Cc1c(C(=O)O)[nH]c2cc(Cl)ccc12)NCCO
44 | 0.63 µM | – | O=C(Cc1c(C(=O)O)[nH]c2cc(Cl)ccc12)NCCc1ccccc1
